Consider 13 molecules from ChEMBL document CHEMBL4425193 (Bioorg Med Chem, 2016).

Experiment [1] concerns HCC4017. Briefly: Cytotoxicity against human HCC4017 cells at 0.1 to 100 uM after 1 day by MTS assay. In kind it is functional, cell-based. In outline:
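HCC4017 lung cancer cells were seeded in clear-bottom 96-well plates. On day 2 they were exposed to compound in RPMI with 10% FBS containing 3% BSA, at eight graded concentrations from 0.1 μM to 100 μM, each in triplicate. On day 3 MTS reagent was added and absorbance was read at 490 nm.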

The nature of experiment [2]: Displacement of FITC-labeled PPS1D1 from lipid phosphatidylserine assessed as remaining fluorescence at 1 uM incubated for 1 hr by ELISA-like competitive binding assay. In outline:
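Lipid PS in hexane (10 μg/ml) was coated into wells and dried at room temperature. Wells were blocked with 1% BSA/PBS for 1 h, then saturated with 200 nM FITC-PPS1D1 in blocking buffer for 1 h at room temperature and washed. Competitor at 1 μM was added for 1 h. After PBS washes, remaining fluorescence was read at 520 nm.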

Experiment [3] has as its system HCC4017. Briefly: Cytotoxicity against human HCC4017 cells at 30 uM after 1 day by MTS assay. In kind it is functional, cell-based. In outline: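 HCC4017 cells were plated in 96-well format. On the second day compound was added in RPMI/10% FBS with 3% BSA, and each concentration was run in triplicate. MTS reagent was added on day 3 and absorbance was read at 490 nm. The absorbance values at the 30 μM treatment were taken for this readout.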

The subject of experiment [4] is HCC4017. Briefly: Cytotoxicity against human HCC4017 cells at 30 uM after 1 day by MTS assay.
For experiment [5], the system named is HCC4017. Briefly: Cytotoxicity against human HCC4017 cells after 1 day by MTS assay. In kind it is functional, cell-based. Particulars: HCC4017, 24 h.
In the next experiment the test system is NCI-H460. Briefly: Cytotoxicity against human H460 cells after 1 day by MTS assay. The class given is functional, cell-based. The conditions noted are these: NCI-H460, 24 h.

Activity calls are given as the source filed them. No cut-off for these calls is given here. Positions of bridges follow the written chain, without caps; N, C: chain ends. Non-standard residues stand in square brackets, D forms with d. Residues, ends and D or L forms follow the SMILES beside them. Chains are numbered I, II in the order given. ξ: configuration not given here. Gly(N-piperonyl) = O=C(O)CNCc1ccc2c(c1)OCO2; N(4-MeOBn)Gly = COc1ccc(CNCC(=O)O)cc1; Nrpe = C[C@@H](NCC(=O)O)c1ccccc1; Nlys = NCCCCNCC(=O)O; ξK = NCCCCC(N)C(=O)O

As for `CSCC[C@H](NC(=O)[C@@H](CCCCN)NC(=O)[C@@H](N)CCCCN)C(=O)NCCCCC(NC(=O)[C@H](CCSC)NC(=O)[C@@H](CCCCN)NC(=O)[C@@H](N)CCCCN)C(N)=O` (stereo partly drawn), the outcome in the experiment on HCC4017 [1] was inactive. The inhibition result in experiment [2] is “inactive”.

`C=CCNCC(=O)N(CCOC)CC(=O)N(CC=C)CC(=O)N(CCOC)CC(=O)N(CC=C)CC(=O)NCC(=O)N[C@H](CCCCN)C(=O)N[C@@H](CCSC)C(=O)NCCCCC(NC(=O)[C@H](CCSC)NC(=O)[C@@H](CCCCN)NC(=O)CNC(=O)CN(CC=C)C(=O)CN(CCOC)C(=O)CN(CC=C)C(=O)CN(CCOC)C(=O)CNCC=C)C(N)=O` (stereo partly drawn): the result in the experiment on HCC4017 [1], in the experiment on HCC4017 [3] and in the experiment with HCC4017 [4] was inactive. Further, the inhibition entry in experiment [2] was “inactive”.

For the molecule `COc1ccc(CN(CC(=O)N(CCCCN)CC(=O)N[C@@H](CCCCN)C(=O)N[C@@H](C)C(=O)N[C@@H](CCSC)C(=O)NCCCCC(NC(=O)[C@H](CCSC)NC(=O)[C@H](C)NC(=O)[C@H](CCCCN)NC(=O)CN(CCCCN)C(=O)CN(Cc2ccc(OC)cc2)C(=O)CN(C(=O)CN(Cc2ccc3c(c2)OCO3)C(=O)CN[C@H](C)c2ccccc2)[C@H](C)c2ccccc2)C(N)=O)C(=O)CN(C(=O)CN(Cc2ccc3c(c2)OCO3)C(=O)CN[C@H](C)c2ccccc2)[C@H](C)c2ccccc2)cc1` (stereo partly drawn) (I: H-[Nrpe][Gly(N-piperonyl)][Nrpe][N(4-MeOBn)Gly][Nlys]KAM[ξK]-NH2 / II: H-[Nrpe][Gly(N-piperonyl)][Nrpe][N(4-MeOBn)Gly][Nlys]KAM; amide I:9-II:C), the inhibition result in experiment [2] is “inactive”. Further, the outcome in the experiment on HCC4017 [3] and in the experiment on HCC4017 [4] was inactive.

With `CSCC[C@H](NC(=O)[C@@H](CCCCN)NC(=O)[C@H](CCCCN)NC(=O)CN(CCCCN)C(=O)CN(C)C(=O)CN(C(=O)CN(Cc1ccc2c(c1)OCO2)C(=O)CN[C@H](C)c1ccccc1)[C@H](C)c1ccccc1)C(=O)NCCCCC(NC(=O)[C@H](CCSC)NC(=O)[C@@H](CCCCN)NC(=O)[C@H](CCCCN)NC(=O)CN(CCCCN)C(=O)CN(C)C(=O)CN(C(=O)CN(Cc1ccc2c(c1)OCO2)C(=O)CN[C@H](C)c1ccccc1)[C@H](C)c1ccccc1)C(N)=O` (stereo partly drawn), the inhibition result in experiment [2] was “inactive”. In addition, the outcome with HCC4017 [3] and in the experiment with HCC4017 [4] was inactive.

For the molecule `COc1ccc(CN(CC(=O)N(CCCCN)CC(=O)N[C@@H](CCCCN)C(=O)N[C@H](CCCCN)C(=O)N[C@@H](CCSC)C(=O)NCCCCC(NC(=O)[C@H](CCSC)NC(=O)[C@@H](CCCCN)NC(=O)[C@H](CCCCN)NC(=O)CN(CCCCN)C(=O)CN(Cc2ccc(OC)cc2)C(=O)CN(C(=O)CNCc2ccc3c(c2)OCO3)[C@H](C)c2ccccc2)C(N)=O)C(=O)CN(C(=O)CNCc2ccc3c(c2)OCO3)[C@H](C)c2ccccc2)cc1` (stereo partly drawn), the outcome in the experiment on HCC4017 [1] was inactive. In addition, the inhibition entry in experiment [2] is “inactive”.

Take `COc1ccc(CNCC(=O)N(CCCCN)CC(=O)N[C@@H](CCCCN)C(=O)N[C@H](CCCCN)C(=O)N[C@@H](CCSC)C(=O)NCCCCC(NC(=O)[C@H](CCSC)NC(=O)[C@@H](CCCCN)NC(=O)[C@H](CCCCN)NC(=O)CN(CCCCN)C(=O)CNCc2ccc(OC)cc2)C(N)=O)cc1` (stereo partly drawn): the outcome with HCC4017 [1] was inactive. Also, the inhibition entry in experiment [2] was “inactive”.

`COc1ccc(CN(CC(=O)N(CCCCN)CC(=O)N[C@@H](CCCCN)C(=O)N[C@H](CCCCN)C(=O)N[C@@H](CCSC)C(=O)NCCCCC(NC(=O)[C@H](CCSC)NC(=O)[C@@H](CCCCN)NC(=O)[C@H](CCCCN)NC(=O)CN(CCCCN)C(=O)CN(Cc2ccc(OC)cc2)C(=O)CN(C(=O)CN(Cc2ccc3c(c2)OCO3)C(=O)CN[C@H](C)c2ccccc2)[C@H](C)c2ccccc2)C(N)=O)C(=O)CN(C(=O)CN(Cc2ccc3c(c2)OCO3)C(=O)CN[C@H](C)c2ccccc2)[C@H](C)c2ccccc2)cc1` (stereo partly drawn): the result in the experiment on HCC4017 [1], with HCC4017 [3] and in the experiment with HCC4017 [4] was Active. Moreover, the inhibition result in experiment [2] was “Active”. The 50% inhibitory concentration (IC50) with HCC4017 [5] and in the experiment with NCI-H460 was 5 to 10 µM throughout.

For `CSCC[C@H](NC(=O)[C@@H](CCCCN)NC(=O)[C@H](CCCCN)NC(=O)CNCCCCN)C(=O)NCCCCC(NC(=O)[C@H](CCSC)NC(=O)[C@@H](CCCCN)NC(=O)[C@H](CCCCN)NC(=O)CNCCCCN)C(N)=O` (stereo partly drawn), the result in the experiment on HCC4017 [1] was inactive. For the same molecule, the inhibition result in experiment [2] was “inactive”.

Turning to `COc1ccc(CN(CC(=O)N(CCCCN)CC(=O)N[C@@H](CCCCN)C(=O)N[C@H](CCCCN)C(=O)N[C@@H](CCSC)C(=O)NCCCCC(NC(=O)[C@H](CCSC)NC(=O)[C@@H](CCCCN)NC(=O)[C@H](CCCCN)NC(=O)CN(CCCCN)C(=O)CN(Cc2ccc(OC)cc2)C(=O)CN[C@H](C)c2ccccc2)C(N)=O)C(=O)CN[C@H](C)c2ccccc2)cc1` (stereo partly drawn), the outcome with HCC4017 [1] was inactive. Also, in experiment [2], the inhibition entry is “inactive”.

Regarding `COc1ccc(CN(CC(=O)N(CCCCN)CC(=O)N[C@@H](CCCCN)C(=O)N[C@H](CCCCN)C(=O)N[C@@H](CCSC)C(=O)NCCCCC(NC(=O)[C@H](CCSC)NC(=O)[C@@H](CCCCN)NC(=O)[C@H](CCCCN)NC(=O)CN(CCCCN)C(=O)CN(Cc2ccc(OC)cc2)C(=O)CN(C)C(=O)CN(Cc2ccc3c(c2)OCO3)C(=O)CN[C@H](C)c2ccccc2)C(N)=O)C(=O)CN(C)C(=O)CN(Cc2ccc3c(c2)OCO3)C(=O)CN[C@H](C)c2ccccc2)cc1` (stereo partly drawn), in experiment [2], the inhibition result was “inactive”. The outcome in the experiment with HCC4017 [3] and with HCC4017 [4] was inactive.

For `COc1ccc(CN(CC(=O)N(CCCCN)CC(=O)N[C@@H](CCCCN)C(=O)N[C@H](CCCCN)C(=O)N[C@@H](C)C(=O)NCCCCC(NC(=O)[C@H](C)NC(=O)[C@@H](CCCCN)NC(=O)[C@H](CCCCN)NC(=O)CN(CCCCN)C(=O)CN(Cc2ccc(OC)cc2)C(=O)CN(C(=O)CN(Cc2ccc3c(c2)OCO3)C(=O)CN[C@H](C)c2ccccc2)[C@H](C)c2ccccc2)C(N)=O)C(=O)CN(C(=O)CN(Cc2ccc3c(c2)OCO3)C(=O)CN[C@H](C)c2ccccc2)[C@H](C)c2ccccc2)cc1` (stereo partly drawn), the result in the experiment on HCC4017 [3] and in the experiment on HCC4017 [4] was Active.

For the molecule `COCCN(CC(=O)N[C@@H](CCCCN)C(=O)N[C@H](CCCCN)C(=O)N[C@@H](CCSC)C(=O)NCCCCC(NC(=O)[C@H](CCSC)NC(=O)[C@@H](CCCCN)NC(=O)[C@H](CCCCN)NC(=O)CN(CCOC)C(=O)CN(Cc1ccc(OC)cc1)C(=O)CN(C(=O)CN(Cc1ccc2c(c1)OCO2)C(=O)CN[C@H](C)c1ccccc1)[C@H](C)c1ccccc1)C(N)=O)C(=O)CN(Cc1ccc(OC)cc1)C(=O)CN(C(=O)CN(Cc1ccc2c(c1)OCO2)C(=O)CN[C@H](C)c1ccccc1)[C@H](C)c1ccccc1` (stereo partly drawn), the result in the experiment with HCC4017 [1] was Active.

Turning to `C=CCN(CC(=O)N[C@@H](CCCCN)C(=O)N[C@H](CCCCN)C(=O)N[C@@H](CCSC)C(=O)NCCCCC(NC(=O)[C@H](CCSC)NC(=O)[C@@H](CCCCN)NC(=O)[C@H](CCCCN)NC(=O)CN(CC=C)C(=O)CN(Cc1ccc(OC)cc1)C(=O)CN(C(=O)CN(Cc1ccc2c(c1)OCO2)C(=O)CN[C@H](C)c1ccccc1)[C@H](C)c1ccccc1)C(N)=O)C(=O)CN(Cc1ccc(OC)cc1)C(=O)CN(C(=O)CN(Cc1ccc2c(c1)OCO2)C(=O)CN[C@H](C)c1ccccc1)[C@H](C)c1ccccc1` (stereo partly drawn), the result with HCC4017 [1] was Active.
